Tested on: Rattus norvegicus
Assay: Therapeutic index, ratio of MED for effect on spatial learning performance in po dosed Wistar rat by Morris water maze test to MED for anxiolytic activity in Wistar rat by Vogel punished drinking conflict test
Conditions: not given
In short: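 Index is the Morris water maze minimum effective dose (oral, given 1 h before the first daily trial, 4 days of 3 trials) divided by the Vogel punished drinking minimum effective dose.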

Compound	TI
N#Cc1cccc(S(=O)(=O)c2cnc3cc(F)ccc3c2-c2ccc(F)cc2)c1	10
O=S(=O)(c1ccc(F)c(Cl)c1)c1cnc2cc(F)ccc2c1-c1ccc(Cl)cc1	10

Tested on: Rattus norvegicus
Assay: Effect on spatial learning performance in po dosed Wistar rat measured as escape latency dosed 1 hr prior to first daily trial by Morris water maze test
Type: ADME, organism-based
Conditions: in vivo
In short: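 Morris water maze with male Harlan-Wistar rats (190–220 g): three trials a day for 4 days, hidden 10 cm platform, video tracking; 30 mg/kg p.o. in Type IV lipid formulation 1 h before first daily trial; plasma taken after last Day 4 trial; 7–17 rats/group.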

Compound	Activity
N#Cc1cccc(S(=O)(=O)c2cnc3cc(F)ccc3c2-c2ccc(F)cc2)c1	Toxic
O=S(=O)(c1ccc(F)c(Cl)c1)c1cnc2cc(F)ccc2c1-c1ccc(Cl)cc1	Toxic

Tested on: Rattus norvegicus
Assay: Anxiolytic activity in po dosed Wistar rat assessed as increase in water drinking time during punished period administered as suspension by Vogel punished drinking conflict test
Type: functional
Conditions: read-out: MED
In short: (§1)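 Vogel punished-drinking test in rats, single i.p. or p.o. dose as suspension in 5% Tween 80; plasma sampled ~45 min after i.p. or ~75 min after p.o. dosing.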

Compound	minimal effective dose
Cc1cccc(C#Cc2ccccc2)n1	3 mg/kg
O=S(=O)(c1ccc(F)c(F)c1)c1cnc2c(F)cccc2c1-c1ccc(Cl)cc1	> 30 mg/kg
N#Cc1cccc(S(=O)(=O)c2cnc3cc(F)ccc3c2-c2ccc(F)cc2)c1	3 to 10 mg/kg
O=S(=O)(c1ccc(F)c(Cl)c1)c1cnc2cc(F)ccc2c1-c1ccc(Cl)cc1	3 to 10 mg/kg
O=S(=O)(c1ccc(F)c(F)c1)c1cnc2cc(F)ccc2c1-c1ccc(Cl)cc1	10 mg/kg

Tested on: Liver
Assay: Intrinsic clearance in rat liver microsomes at 2.5 uM assessed per gram of liver
Type: ADME, microsome
Conditions: not given

Compound	CLint
Cc1cccc(C#Cc2ccccc2)n1	0.19 mL/min/g
O=S(=O)(c1cc(Cl)cc(Cl)c1)c1cnc2cc(F)ccc2c1-c1cccc(F)c1	1.53 mL/min/g
O=S(=O)(c1ccc(F)cc1)c1cnc2cc(F)c(Cl)cc2c1-c1ccc(Cl)cc1	0.34 mL/min/g
O=S(=O)(c1ccc(F)c(F)c1)c1cnc2c(F)cccc2c1-c1ccc(Cl)cc1	0.2 mL/min/g
O=S(=O)(c1ccc(F)cc1)c1cnc2c(F)c(Cl)ccc2c1-c1ccc(Cl)cc1	0.01 mL/min/g
N#Cc1cccc(S(=O)(=O)c2cnc3cc(F)ccc3c2-c2ccc(F)cc2)c1	0.7 mL/min/g
O=S(=O)(c1ccc(F)cc1)c1cnc2cc(Cl)c(F)cc2c1-c1ccc(Cl)cc1	0.57 mL/min/g
O=S(=O)(c1ccc(F)c(Cl)c1)c1cnc2cc(F)ccc2c1-c1ccc(Cl)cc1	0.45 mL/min/g
Cc1ccc(S(=O)(=O)c2cnc3ccccc3c2N2CCOCC2)cc1C	18 mL/min/g
O=S(=O)(c1ccc(F)c(F)c1)c1cnc2cc(F)ccc2c1-c1ccc(Cl)cc1	1.41 mL/min/g
O=S(=O)(c1cc(Cl)cc(Cl)c1)c1cnc2cc(F)ccc2c1-c1ccc(Cl)cc1	0.77 mL/min/g
Cc1ccc(S(=O)(=O)c2cnc3ccccc3c2-c2ccc(Cl)cc2)cc1	17.5 mL/min/g
O=S(=O)(c1cccc(F)c1)c1cnc2c(F)cccc2c1-c1ccc(F)cc1	0.2 mL/min/g
O=S(=O)(c1cc(F)cc(F)c1)c1cnc2c(F)cccc2c1-c1ccc(F)cc1	0.63 mL/min/g
O=S(=O)(c1ccc(F)cc1)c1cnc2cc(F)ccc2c1-c1ccc(Cl)cc1	0.89 mL/min/g

Tested on: Rattus norvegicus
Assay: Anxiolytic activity in ip dosed Wistar rat assessed as increase in water drinking time during punished period administered as suspension by Vogel punished drinking conflict test
Type: functional
Conditions: read-out: MED
In short: as §1

Compound	minimal effective dose
Cc1cccc(C#Cc2ccccc2)n1	3 mg/kg
O=S(=O)(c1cc(Cl)cc(Cl)c1)c1cnc2cc(F)ccc2c1-c1cccc(F)c1	30 mg/kg
O=S(=O)(c1ccc(F)c(F)c1)c1cnc2c(F)cccc2c1-c1ccc(Cl)cc1	3 mg/kg
N#Cc1cccc(S(=O)(=O)c2cnc3cc(F)ccc3c2-c2ccc(F)cc2)c1	10 mg/kg
O=S(=O)(c1ccc(F)c(Cl)c1)c1cnc2cc(F)ccc2c1-c1ccc(Cl)cc1	30 mg/kg
O=S(=O)(c1ccc(F)c(F)c1)c1cnc2cc(F)ccc2c1-c1ccc(Cl)cc1	10 mg/kg
O=S(=O)(c1cc(Cl)cc(Cl)c1)c1cnc2cc(F)ccc2c1-c1ccc(Cl)cc1	30 mg/kg
O=S(=O)(c1cccc(F)c1)c1cnc2c(F)cccc2c1-c1ccc(F)cc1	30 mg/kg
O=S(=O)(c1cc(F)cc(F)c1)c1cnc2c(F)cccc2c1-c1ccc(F)cc1	30 mg/kg

Tested on: Rattus norvegicus
Assay: Therapeutic index, ratio of plasma concentration causing effect on spatial learning performance in po dosed Wistar rat by Morris water maze test to plasma concentration causing anxiolytic activity in Wistar rat by Vogel punished drinking conflict test
Conditions: not given
In short: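 Index is the plasma level in rats at 30 mg/kg p.o. in the Morris water maze (sampled after the last trial on Day 4) divided by the plasma level at the Vogel minimum effective dose. Vogel plasma was sampled right after the test.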

Compound	TI
N#Cc1cccc(S(=O)(=O)c2cnc3cc(F)ccc3c2-c2ccc(F)cc2)c1	<=8.4
O=S(=O)(c1ccc(F)c(Cl)c1)c1cnc2cc(F)ccc2c1-c1ccc(Cl)cc1	3.9

Biological target: Metabotropic glutamate receptor 5 (Rattus norvegicus) (UniProt P31424)
Assay: Displacement of [3H]M-MPEP from rat mGluR5 expressed in rat cerebrocortical membrane at 1 uM after 60 mins relative to control
Type: cell membranes
Conditions: not given

Metabotropic glutamate receptor 5 (Rattus norvegicus), sequence (P31424 21-1203 limits assumed): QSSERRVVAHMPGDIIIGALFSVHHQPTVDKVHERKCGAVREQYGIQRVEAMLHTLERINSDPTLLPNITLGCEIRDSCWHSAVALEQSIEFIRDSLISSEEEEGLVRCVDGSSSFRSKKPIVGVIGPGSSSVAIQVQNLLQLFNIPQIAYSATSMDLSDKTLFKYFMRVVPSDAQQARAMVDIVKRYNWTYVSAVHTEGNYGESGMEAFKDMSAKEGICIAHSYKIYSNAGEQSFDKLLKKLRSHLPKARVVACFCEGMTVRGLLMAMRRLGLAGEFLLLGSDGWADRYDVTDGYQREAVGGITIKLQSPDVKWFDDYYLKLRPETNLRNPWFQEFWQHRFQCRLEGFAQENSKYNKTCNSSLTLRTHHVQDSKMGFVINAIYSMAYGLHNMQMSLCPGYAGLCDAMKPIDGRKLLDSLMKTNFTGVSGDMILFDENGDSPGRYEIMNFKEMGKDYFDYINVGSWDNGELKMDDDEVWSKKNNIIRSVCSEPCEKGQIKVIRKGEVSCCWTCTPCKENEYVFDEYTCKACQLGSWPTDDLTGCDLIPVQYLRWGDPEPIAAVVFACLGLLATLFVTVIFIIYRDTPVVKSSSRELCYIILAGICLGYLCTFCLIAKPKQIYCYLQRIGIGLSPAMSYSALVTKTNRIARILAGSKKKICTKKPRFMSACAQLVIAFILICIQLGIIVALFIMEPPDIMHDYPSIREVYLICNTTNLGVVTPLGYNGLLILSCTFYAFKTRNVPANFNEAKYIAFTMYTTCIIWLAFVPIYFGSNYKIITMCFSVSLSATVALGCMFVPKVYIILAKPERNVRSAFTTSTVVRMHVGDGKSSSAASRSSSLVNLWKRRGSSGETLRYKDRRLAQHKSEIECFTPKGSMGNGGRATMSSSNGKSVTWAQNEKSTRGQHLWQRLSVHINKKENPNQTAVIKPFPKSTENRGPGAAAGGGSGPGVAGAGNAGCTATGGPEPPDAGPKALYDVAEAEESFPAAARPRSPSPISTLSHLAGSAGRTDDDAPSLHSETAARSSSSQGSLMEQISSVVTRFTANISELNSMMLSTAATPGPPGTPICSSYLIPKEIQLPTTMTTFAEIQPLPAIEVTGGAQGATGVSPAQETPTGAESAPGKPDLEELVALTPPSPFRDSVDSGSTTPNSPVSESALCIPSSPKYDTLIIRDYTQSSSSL

Compound	inhibition
O=S(=O)(c1ccc(F)cc1)c1cnc2cc(F)c(Cl)cc2c1-c1ccc(Cl)cc1	43.7%
O=S(=O)(c1ccc(F)cc1)c1cnc2c(F)c(Cl)ccc2c1-c1ccc(Cl)cc1	83.6%
O=S(=O)(c1ccc(F)cc1)c1cnc2cc(Cl)c(F)cc2c1-c1ccc(Cl)cc1	48%
O=S(=O)(c1ccc(F)cc1)c1cnc2cc(F)ccc2c1-c1ccc(Cl)cc1	91.6%

Biological target: Metabotropic glutamate receptor 5 (Homo sapiens, UniProt P41594)
Assay: Negative allosteric modulation of human mGluR5a expressed in CHO cells assessed as reduction in DHPG-induced cytosolic Ca2+ influx after 10 to 20 mins by fluo-4/AM-dye based fluorometric analysis
Type: functional, cell-based
Conditions: not given

Metabotropic glutamate receptor 5 (Homo sapiens, UniProt P41594), sequence (P41594 whole entry): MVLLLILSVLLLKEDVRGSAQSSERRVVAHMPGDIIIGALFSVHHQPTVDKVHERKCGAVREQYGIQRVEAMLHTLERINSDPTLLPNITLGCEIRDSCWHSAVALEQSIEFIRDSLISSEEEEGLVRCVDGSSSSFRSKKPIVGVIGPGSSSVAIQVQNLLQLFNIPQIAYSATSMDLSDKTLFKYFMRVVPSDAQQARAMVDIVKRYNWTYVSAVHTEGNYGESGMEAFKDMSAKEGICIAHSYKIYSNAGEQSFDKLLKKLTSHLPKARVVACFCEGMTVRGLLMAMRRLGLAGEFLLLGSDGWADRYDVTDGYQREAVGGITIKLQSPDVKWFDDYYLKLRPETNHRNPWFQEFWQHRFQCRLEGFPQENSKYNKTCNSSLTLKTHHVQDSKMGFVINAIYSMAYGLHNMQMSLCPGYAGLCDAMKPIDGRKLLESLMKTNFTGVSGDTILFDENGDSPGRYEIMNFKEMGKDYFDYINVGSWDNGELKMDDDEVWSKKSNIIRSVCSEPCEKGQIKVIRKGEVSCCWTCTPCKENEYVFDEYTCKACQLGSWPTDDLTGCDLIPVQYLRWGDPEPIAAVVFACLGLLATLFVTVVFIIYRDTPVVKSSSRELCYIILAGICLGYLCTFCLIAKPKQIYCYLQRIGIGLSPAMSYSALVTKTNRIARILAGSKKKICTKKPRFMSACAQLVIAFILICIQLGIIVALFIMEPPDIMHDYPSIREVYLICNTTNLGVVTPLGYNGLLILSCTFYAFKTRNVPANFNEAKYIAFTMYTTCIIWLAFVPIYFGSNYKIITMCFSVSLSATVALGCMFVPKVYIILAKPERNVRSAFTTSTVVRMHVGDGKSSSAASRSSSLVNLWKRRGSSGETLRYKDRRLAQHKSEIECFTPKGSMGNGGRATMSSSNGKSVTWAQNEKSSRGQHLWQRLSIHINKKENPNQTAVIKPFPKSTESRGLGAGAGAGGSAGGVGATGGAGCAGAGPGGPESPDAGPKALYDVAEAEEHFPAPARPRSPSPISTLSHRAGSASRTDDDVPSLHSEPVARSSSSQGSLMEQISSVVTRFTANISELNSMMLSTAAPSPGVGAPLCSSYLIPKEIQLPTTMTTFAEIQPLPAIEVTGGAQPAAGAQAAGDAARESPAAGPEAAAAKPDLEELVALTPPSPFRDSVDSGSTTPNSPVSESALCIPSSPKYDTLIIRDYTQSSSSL

Compound	IC50
O=S(=O)(c1cc(Cl)cc(Cl)c1)c1cnc2cc(F)ccc2c1-c1cccc(F)c1	35 nM
O=S(=O)(c1ccc(F)c(F)c1)c1cnc2c(F)cccc2c1-c1ccc(Cl)cc1	13 nM
N#Cc1cccc(S(=O)(=O)c2cnc3cc(F)ccc3c2-c2ccc(F)cc2)c1	20 nM
O=S(=O)(c1ccc(F)c(Cl)c1)c1cnc2cc(F)ccc2c1-c1ccc(Cl)cc1	27 nM
O=S(=O)(c1ccc(F)c(F)c1)c1cnc2cc(F)ccc2c1-c1ccc(Cl)cc1	22 nM
O=S(=O)(c1cc(Cl)cc(Cl)c1)c1cnc2cc(F)ccc2c1-c1ccc(Cl)cc1	94 nM
O=S(=O)(c1cccc(F)c1)c1cnc2c(F)cccc2c1-c1ccc(F)cc1	69 nM
O=S(=O)(c1cc(F)cc(F)c1)c1cnc2c(F)cccc2c1-c1ccc(F)cc1	12 nM

Biological target: Metabotropic glutamate receptor 5 (Rattus norvegicus, UniProt P31424)
Assay: Displacement of [3H]M-MPEP from mGluR5 in Sprague-Dawley rat cerebrocortical membranes after 60 mins
Conditions: not given

Metabotropic glutamate receptor 5 (Rattus norvegicus, UniProt P31424), sequence (P31424 whole entry): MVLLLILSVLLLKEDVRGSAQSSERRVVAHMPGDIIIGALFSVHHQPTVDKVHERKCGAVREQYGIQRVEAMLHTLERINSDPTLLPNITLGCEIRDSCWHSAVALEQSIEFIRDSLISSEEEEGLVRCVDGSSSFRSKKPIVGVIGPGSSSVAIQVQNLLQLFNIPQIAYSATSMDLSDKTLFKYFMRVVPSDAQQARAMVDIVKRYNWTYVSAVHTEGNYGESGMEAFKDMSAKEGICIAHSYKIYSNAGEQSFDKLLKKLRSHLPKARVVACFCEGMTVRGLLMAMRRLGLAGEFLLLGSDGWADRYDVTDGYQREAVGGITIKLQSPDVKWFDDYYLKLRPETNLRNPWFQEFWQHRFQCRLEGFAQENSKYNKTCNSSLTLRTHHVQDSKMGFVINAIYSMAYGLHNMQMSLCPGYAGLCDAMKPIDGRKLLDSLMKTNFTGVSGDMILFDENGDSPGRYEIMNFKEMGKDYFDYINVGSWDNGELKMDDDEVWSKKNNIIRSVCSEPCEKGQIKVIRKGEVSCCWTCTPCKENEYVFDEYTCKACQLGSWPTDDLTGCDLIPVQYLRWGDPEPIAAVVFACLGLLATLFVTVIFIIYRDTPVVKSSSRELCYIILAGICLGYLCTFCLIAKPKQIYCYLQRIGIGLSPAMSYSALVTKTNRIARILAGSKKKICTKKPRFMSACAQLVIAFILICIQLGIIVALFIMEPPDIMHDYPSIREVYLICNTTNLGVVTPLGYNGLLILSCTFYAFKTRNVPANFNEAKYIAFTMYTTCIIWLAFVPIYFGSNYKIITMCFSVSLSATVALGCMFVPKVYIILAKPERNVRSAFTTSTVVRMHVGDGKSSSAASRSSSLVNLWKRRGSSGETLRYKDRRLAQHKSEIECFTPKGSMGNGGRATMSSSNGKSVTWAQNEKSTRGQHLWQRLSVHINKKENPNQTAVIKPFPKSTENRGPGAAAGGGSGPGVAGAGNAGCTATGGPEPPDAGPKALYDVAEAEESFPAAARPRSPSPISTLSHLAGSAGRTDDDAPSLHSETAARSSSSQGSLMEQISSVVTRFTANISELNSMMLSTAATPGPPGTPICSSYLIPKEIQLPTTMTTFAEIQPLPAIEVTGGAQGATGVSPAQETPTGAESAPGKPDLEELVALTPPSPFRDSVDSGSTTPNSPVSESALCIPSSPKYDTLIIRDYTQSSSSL

Compound	Ki
O=S(=O)(c1cc(Cl)cc(Cl)c1)c1cnc2cc(F)ccc2c1-c1cccc(F)c1	10.7 nM
O=S(=O)(c1ccc(F)cc1)c1cnc2c(F)c(Cl)ccc2c1-c1ccc(Cl)cc1	71.2 nM
N#Cc1cccc(S(=O)(=O)c2cnc3cc(F)ccc3c2-c2ccc(F)cc2)c1	6.5 nM
O=S(=O)(c1ccc(F)c(Cl)c1)c1cnc2cc(F)ccc2c1-c1ccc(Cl)cc1	8.3 nM
O=S(=O)(c1ccc(F)c(F)c1)c1cnc2cc(F)ccc2c1-c1ccc(Cl)cc1	17.1 nM
O=S(=O)(c1cc(Cl)cc(Cl)c1)c1cnc2cc(F)ccc2c1-c1ccc(Cl)cc1	30.3 nM
O=S(=O)(c1cccc(F)c1)c1cnc2c(F)cccc2c1-c1ccc(F)cc1	31.6 nM
O=S(=O)(c1cc(F)cc(F)c1)c1cnc2c(F)cccc2c1-c1ccc(F)cc1	13.3 nM
O=S(=O)(c1ccc(F)cc1)c1cnc2cc(F)ccc2c1-c1ccc(Cl)cc1	38.6 nM

Tested on: Plasma
Assay: Plasma concentration in Wistar rat at 30 mg/kg, po administered as single dose
Type: ADME, organism-based
Conditions: in vivo

Compound	concentration
O=S(=O)(c1ccc(F)c(F)c1)c1cnc2c(F)cccc2c1-c1ccc(Cl)cc1	196 nM
N#Cc1cccc(S(=O)(=O)c2cnc3cc(F)ccc3c2-c2ccc(F)cc2)c1	1280 nM
O=S(=O)(c1ccc(F)c(Cl)c1)c1cnc2cc(F)ccc2c1-c1ccc(Cl)cc1	866 nM

Tested on: Liver
Assay: Intrinsic clearance in human liver microsomes at 2.5 uM assessed per gram of liver
Type: ADME, microsome
Conditions: not given

Compound	CLint
Cc1cccc(C#Cc2ccccc2)n1	1.61 mL/min/g
O=S(=O)(c1cc(Cl)cc(Cl)c1)c1cnc2cc(F)ccc2c1-c1cccc(F)c1	0.41 mL/min/g
O=S(=O)(c1ccc(F)cc1)c1cnc2cc(F)c(Cl)cc2c1-c1ccc(Cl)cc1	0.01 mL/min/g
O=S(=O)(c1ccc(F)c(F)c1)c1cnc2c(F)cccc2c1-c1ccc(Cl)cc1	0.28 mL/min/g
O=S(=O)(c1ccc(F)cc1)c1cnc2c(F)c(Cl)ccc2c1-c1ccc(Cl)cc1	0.01 mL/min/g
N#Cc1cccc(S(=O)(=O)c2cnc3cc(F)ccc3c2-c2ccc(F)cc2)c1	0.39 mL/min/g
O=S(=O)(c1ccc(F)cc1)c1cnc2cc(Cl)c(F)cc2c1-c1ccc(Cl)cc1	0.01 mL/min/g
O=S(=O)(c1ccc(F)c(Cl)c1)c1cnc2cc(F)ccc2c1-c1ccc(Cl)cc1	0.39 mL/min/g
Cc1ccc(S(=O)(=O)c2cnc3ccccc3c2N2CCOCC2)cc1C	3.37 mL/min/g
O=S(=O)(c1ccc(F)c(F)c1)c1cnc2cc(F)ccc2c1-c1ccc(Cl)cc1	0.01 mL/min/g
O=S(=O)(c1cc(Cl)cc(Cl)c1)c1cnc2cc(F)ccc2c1-c1ccc(Cl)cc1	0.13 mL/min/g
Cc1ccc(S(=O)(=O)c2cnc3ccccc3c2-c2ccc(Cl)cc2)cc1	2.12 mL/min/g
O=S(=O)(c1cccc(F)c1)c1cnc2c(F)cccc2c1-c1ccc(F)cc1	0.19 mL/min/g
O=S(=O)(c1cc(F)cc(F)c1)c1cnc2c(F)cccc2c1-c1ccc(F)cc1	0.69 mL/min/g
O=S(=O)(c1ccc(F)cc1)c1cnc2cc(F)ccc2c1-c1ccc(Cl)cc1	1.23 to 1.25 mL/min/g

Tested on: not listed separately
Assay: Plasma concentration in ip dosed Wistar rat at anxiolytic MED administered as suspension after 45 mins during Vogel punished drinking conflict test
Type: ADME, organism-based
Conditions: not given
In short: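 Vehicle was a suspension containing 5% Tween 80, given i.p. at the Vogel minimum effective dose. Plasma was sampled about 45 min after dosing, right after the Vogel punished drinking test.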

Compound	concentration at 0.75 h
O=S(=O)(c1cc(Cl)cc(Cl)c1)c1cnc2cc(F)ccc2c1-c1cccc(F)c1	90.6 nM
O=S(=O)(c1ccc(F)c(F)c1)c1cnc2c(F)cccc2c1-c1ccc(Cl)cc1	59.7 nM
N#Cc1cccc(S(=O)(=O)c2cnc3cc(F)ccc3c2-c2ccc(F)cc2)c1	208 nM
O=S(=O)(c1ccc(F)c(Cl)c1)c1cnc2cc(F)ccc2c1-c1ccc(Cl)cc1	373 nM
O=S(=O)(c1cc(Cl)cc(Cl)c1)c1cnc2cc(F)ccc2c1-c1ccc(Cl)cc1	377 nM
O=S(=O)(c1cccc(F)c1)c1cnc2c(F)cccc2c1-c1ccc(F)cc1	1210 nM
O=S(=O)(c1cc(F)cc(F)c1)c1cnc2c(F)cccc2c1-c1ccc(F)cc1	151 nM

— ChEMBL document CHEMBL4007421, “Discovery and Preclinical Characterization of 3-((4-(4-Chlorophenyl)-7-fluoroquinoline-3-yl)sulfonyl)benzonitrile, a Novel Non-acetylenic Metabotropic Glutamate Receptor 5 (mGluR5) Negative Allosteric Modulator for Psychiatric Indications” (J Med Chem, 2017)
